The target in series [1] is Muscarinic acetylcholine receptor. Briefly: Inhibition of [3H]oxotremorine-M binding to rat brain membrane Muscarinic acetylcholine receptor.
The target of series [2] is T1, Muscarinic acetylcholine receptor M2 (Rattus norvegicus, UniProt P10980).
T1 sequence (P10980 whole entry): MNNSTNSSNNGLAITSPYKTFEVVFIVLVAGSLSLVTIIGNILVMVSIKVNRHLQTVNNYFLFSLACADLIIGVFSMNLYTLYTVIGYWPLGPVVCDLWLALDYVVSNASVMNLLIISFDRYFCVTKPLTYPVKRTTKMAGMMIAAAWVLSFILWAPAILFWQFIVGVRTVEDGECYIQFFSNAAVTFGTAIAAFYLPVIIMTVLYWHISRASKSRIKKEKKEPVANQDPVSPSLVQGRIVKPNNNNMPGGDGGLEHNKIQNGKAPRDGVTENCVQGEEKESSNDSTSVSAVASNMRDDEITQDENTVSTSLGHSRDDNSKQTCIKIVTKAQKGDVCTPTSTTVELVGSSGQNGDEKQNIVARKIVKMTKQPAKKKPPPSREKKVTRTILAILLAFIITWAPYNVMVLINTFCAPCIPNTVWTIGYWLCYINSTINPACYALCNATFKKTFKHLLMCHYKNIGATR
Briefly: Inhibition of [3H]quinuclidinyl benzilate binding to Muscarinic acetylcholine receptor M2 of rat heart.

The species entered for series [3] is Cavia porcellus. The experiment in a line: Effective concentration of compound for the agonistic activity on guinea pig ileum. Type of series: functional. The essentials: (§1)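 Isolated ileum preparation, with the agonist EC50 and the antagonist IC50 read from dose-response curves.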
Series [4] deals with T2, Muscarinic acetylcholine receptor M1 (Rattus norvegicus, UniProt P08482).
T2 sequence (P08482 whole entry): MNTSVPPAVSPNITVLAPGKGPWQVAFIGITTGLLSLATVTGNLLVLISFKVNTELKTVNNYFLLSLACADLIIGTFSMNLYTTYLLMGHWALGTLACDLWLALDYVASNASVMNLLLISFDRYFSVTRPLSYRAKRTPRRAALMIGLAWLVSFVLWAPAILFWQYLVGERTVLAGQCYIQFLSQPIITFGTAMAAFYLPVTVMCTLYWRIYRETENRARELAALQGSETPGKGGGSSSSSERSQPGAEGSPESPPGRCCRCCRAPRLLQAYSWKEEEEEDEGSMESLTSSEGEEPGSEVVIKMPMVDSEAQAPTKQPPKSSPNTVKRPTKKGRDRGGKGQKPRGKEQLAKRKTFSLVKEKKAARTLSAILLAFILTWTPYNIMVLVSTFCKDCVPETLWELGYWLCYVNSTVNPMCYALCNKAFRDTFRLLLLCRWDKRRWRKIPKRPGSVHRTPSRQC
The experiment in a line: Inhibition of [3H]pirenzepine binding to rat brain membrane Muscarinic acetylcholine receptor M1.

The species entered for series [5] is Cavia porcellus. The experiment in a line: Compound was tested for the antagonistic activity on guinea pig ileum. Type of series: functional. The essentials: as §1
Series [6] addresses T1, Muscarinic acetylcholine receptor M2. The experiment in a line: Inhibition of [3H]quinuclidinyl benzilate binding to Muscarinic acetylcholine receptor M2 in rat brain membrane. The format is cell membranes.
Series [7] is described as follows: (§2) Muscarinic agonist index (Ki in [3H]QNB / Ki in [3H]-OXO-M) was determined. Type of series: functional.
A short description of series [8]: M-1 selectivity expressed as M-2/M-1 index (Ki in [3H]-QNB / Ki in [3H]PZ) was determined. In outline: (§3)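 Ratio of Ki from [3H]QNB binding in rat heart to Ki from [3H]PZ binding in rat brain membranes. Ki = IC50/(1+[L]/Kd) in both. Heart assay: tissue homogenized with an ultraturrax, 4 mg tissue per assay, QNB Kd 9.1 ± 0.7 pM.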
The nature of series [9]: M-1 selectivity expressed as M-2/M-1 index (Ki in [3H]QNB / Ki in [3H]-PZ) was determined. The format is functional. The essentials:
as §3

Series [10] can be described thus: as §2.
Series [11] is filed under the species Cavia porcellus. The experiment in a line: Compound was tested for the agonistic activity on guinea pig ileum. The format is functional. In outline:
as §1

In series [12] the target is T1, Muscarinic acetylcholine receptor M2. The experiment in a line: Compound was tested for the inhibition of [3H]quinuclidinyl benzilate binding to Muscarinic acetylcholine receptor M2 in rat brain membrane. The format is cell membranes.

On to `C#CCOc1noc2c1C[S+](C)CC2.[I-]` (configuration not stated), for which the 50% inhibitory concentration (IC50) was 0.0033 µM in [1]; 0.44 µM in series [2]; 0.25 µM in series [4]; greater than 0.2 µM in the series filed under Cavia porcellus [5]; 2.6 µM in series [6]. The molecule further displayed an EC50 in the series filed under Cavia porcellus [3] of 0.56 µM. This molecule also yielded a M-agonist index in series [7] of 128. Also, the Ratio in series [8] came out at 0.22.
As to `Cn1oc2c(c1=O)C[S+](C)CC2.[I-]` (configuration not stated), the concentration for half-maximal inhibition (IC50) in [1] was 0.22 µM; in [2] it was 10 µM; in series [4], 30 µM; in the series filed under Cavia porcellus [5] it was greater than 6 µM; in series [6] it was 110 µM. Further, a half-maximal response in the series listed under Cavia porcellus [3] (EC50) required 9.3 µM. The M-agonist index in series [7] was 81. The Ratio in [8] is 0.04.
Take `COC(=O)C1=CCC[S+](C)C1.[I-]` (configuration not stated) [SULFOARECOLINE IODIDE]: the half-inhibitory concentration (IC50) in [1] was determined as 0.0014 µM; in [2], 2.5 µM; in series [4], 2.6 µM; in series [6], 34 µM. In series [7], the M-agonist index turned out to be 3930. In [8], the Ratio was determined as 0.12.
Take `COc1noc2c1CSCC2`: the concentration for half-maximal inhibition (IC50) in [1] is greater than 1000 µM; in series [2], greater than 1000 µM; in series [4], greater than 1000 µM; in the series listed under Cavia porcellus [5], greater than 50 µM; in [6] it was greater than 1000 µM. In the series filed under Cavia porcellus [3], this molecule came in with an EC50 greater than 50 µM.
For the molecule `COc1noc2c1C[N+](C)(C)CC2.[I-]`, the IC50 in series [1] is 0.043 µM; in series [2], 9.5 µM; in series [4], 2.8 µM; in the series listed under Cavia porcellus [5], greater than 3 µM; in [6], 74 µM. This molecule also displayed an EC50 in the series filed under Cavia porcellus [3] of 8.2 µM. Moreover, in series [7], the M-agonist index came to 279. Moreover, in series [8], the Ratio came to 0.42.
For the molecule `COc1noc2c1C[S+](C)CC2.[I-]` (configuration not stated), the IC50 in [1] is 0.019 µM; in series [2], 1.6 µM; in [4] it was 4.1 µM; in the series listed under Cavia porcellus [5], greater than 0.4 µM; in series [6], 36 µM. Also, in the series listed under Cavia porcellus [3], the EC50 is 0.84 µM. The same molecule returned a M-agonist index in [7] of 307. For the same molecule, in series [8], the Ratio was determined as 0.05.
Regarding `CCOC(=O)C1=CCC[S+](C)C1.[Cl-]` (configuration not stated), the IC50 in series [1] is 0.0092 µM; in [2], 3.9 µM; in [4], 0.4 µM; in series [6], 22 µM. In series [7], this molecule returned a M-agonist index of 387. Further, the Ratio in series [8] worked out at 1.2.
Molecule `COC(=O)C1=CCCN(C)C1` [ARECOLINE] displayed an EC50 in the series filed under Cavia porcellus [3] of 0.15 µM. For the same molecule, in the series listed under Cavia porcellus [5], the 50% inhibitory concentration (IC50) was greater than 1 µM.
For the molecule `COc1noc2c1CN(C)CC2`, the IC50 is 0.028 µM in [1]; 16 µM in series [2]; 6.4 µM in [4]; greater than 0.2 µM in the series listed under Cavia porcellus [5]; 38 µM in [6]. Also, the Ratio in series [9] turned out to be 0.31. For the same molecule, in series [10], the M-agonist index came out at 220. Besides, the EC50 in the series filed under Cavia porcellus [11] came to 0.83 µM.
Consider `CCOc1noc2c1C[S+](C)CC2.[I-]` (configuration not stated), for which the IC50 in series [1] came out at 0.23 µM; in series [2] it was 4.9 µM; in series [4], 0.53 µM; in the series listed under Cavia porcellus [5], 15 µM; in series [12] it was 4.6 µM. In the series filed under Cavia porcellus [3], this molecule yielded a concentration giving a half-maximal response (EC50) greater than 50 µM. The same molecule came in with a M-agonist index in series [7] of 3.3. In [8], the Ratio came to 1.2.
For `Cn1oc2c(c1=O)CSCC2`, the IC50 is greater than 1000 µM in series [1]; greater than 1000 µM in series [2]; greater than 1000 µM in [4]; greater than 50 µM in the series listed under Cavia porcellus [5]; greater than 1000 µM in [6]. Further, the concentration for a half-maximal effect (EC50) in the series listed under Cavia porcellus [3] was greater than 50 µM.
As for `CC(C)Oc1noc2c1C[S+](C)CC2.[I-]` (configuration not stated), the 50% inhibitory concentration (IC50) was 0.039 µM in [1]; 1.8 µM in [2]; 0.43 µM in series [4]; greater than 3 µM in the series listed under Cavia porcellus [5]; 4.8 µM in series [6]. This molecule yielded a concentration giving a half-maximal response (EC50) in the series listed under Cavia porcellus [3] of 6.2 µM. In [7], this molecule showed a M-agonist index of 20. In addition, in series [8], the Ratio turned out to be 0.53.

The IC50 is the concentration that gives 50% inhibition. A higher IC50 goes with a need for much substance. One may read the EC50 as the concentration that produces a half-maximal response. High values mean a need for much substance, low ones an effect from little substance.

Source of the values: ChEMBL document CHEMBL1124147 (J Med Chem, 1988).
